The values that follow come from ChEMBL document CHEMBL1938348, “Novel inhibitors of surface layer processing in Clostridium difficile” (Bioorg Med Chem, 2012).

The source made the active and inactive calls. The rule behind the calls is not given here. Where a SMILES comes first, the peptide text is derived from it. The star is where a group is joined. X1 = CCOC(=O)/C=C/[C@H](CO)N*

Conditions in all cases: Clostridioides difficile
In assay [1] the target is T1, Precursor of the S-layer proteins (Clostridium difficile (strain 630)) (UniProt Q183M8).
T1 sequence (whole entry): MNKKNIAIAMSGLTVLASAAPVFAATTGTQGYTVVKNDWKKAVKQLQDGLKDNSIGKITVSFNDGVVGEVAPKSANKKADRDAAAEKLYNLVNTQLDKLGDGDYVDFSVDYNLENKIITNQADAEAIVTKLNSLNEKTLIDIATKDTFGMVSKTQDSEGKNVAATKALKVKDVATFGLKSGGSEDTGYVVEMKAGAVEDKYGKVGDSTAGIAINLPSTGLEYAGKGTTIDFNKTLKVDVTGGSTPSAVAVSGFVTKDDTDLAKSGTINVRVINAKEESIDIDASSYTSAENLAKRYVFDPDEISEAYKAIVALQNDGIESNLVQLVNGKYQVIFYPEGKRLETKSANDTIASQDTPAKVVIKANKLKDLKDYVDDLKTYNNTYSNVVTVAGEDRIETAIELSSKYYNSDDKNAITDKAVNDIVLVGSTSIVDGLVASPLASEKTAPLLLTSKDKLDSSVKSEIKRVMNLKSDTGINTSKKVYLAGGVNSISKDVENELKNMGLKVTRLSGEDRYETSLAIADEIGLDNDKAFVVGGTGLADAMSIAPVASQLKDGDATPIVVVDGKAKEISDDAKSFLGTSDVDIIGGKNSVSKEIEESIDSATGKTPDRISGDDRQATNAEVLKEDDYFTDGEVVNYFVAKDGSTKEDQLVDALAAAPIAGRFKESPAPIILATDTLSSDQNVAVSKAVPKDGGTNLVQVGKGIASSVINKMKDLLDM
In words: Inhibition of Clostridium difficile 630 S-layer processing of slpA at 100 uM by Western blot analysis. A digest of the protocol:
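C. difficile strain 630 grown overnight (16 h), anaerobic, 37 °C, in BHI with compound at 100 µM or DMSO vehicle. Surface layer proteins extracted with 0.2 M glycine–HCl pH 2.2 (30 min, room temperature), run on SDS–PAGE and semi-dry blotted to PVDF. Probed with rabbit anti-LMW SLP (1/200,000), then goat anti-rabbit-HRP (1/2000). Chemiluminescence read-out.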

For assay [2], the target named is T2, Cell surface protein (Clostridium difficile (strain 630)) (UniProt Q183M1).
T2 sequence (whole entry): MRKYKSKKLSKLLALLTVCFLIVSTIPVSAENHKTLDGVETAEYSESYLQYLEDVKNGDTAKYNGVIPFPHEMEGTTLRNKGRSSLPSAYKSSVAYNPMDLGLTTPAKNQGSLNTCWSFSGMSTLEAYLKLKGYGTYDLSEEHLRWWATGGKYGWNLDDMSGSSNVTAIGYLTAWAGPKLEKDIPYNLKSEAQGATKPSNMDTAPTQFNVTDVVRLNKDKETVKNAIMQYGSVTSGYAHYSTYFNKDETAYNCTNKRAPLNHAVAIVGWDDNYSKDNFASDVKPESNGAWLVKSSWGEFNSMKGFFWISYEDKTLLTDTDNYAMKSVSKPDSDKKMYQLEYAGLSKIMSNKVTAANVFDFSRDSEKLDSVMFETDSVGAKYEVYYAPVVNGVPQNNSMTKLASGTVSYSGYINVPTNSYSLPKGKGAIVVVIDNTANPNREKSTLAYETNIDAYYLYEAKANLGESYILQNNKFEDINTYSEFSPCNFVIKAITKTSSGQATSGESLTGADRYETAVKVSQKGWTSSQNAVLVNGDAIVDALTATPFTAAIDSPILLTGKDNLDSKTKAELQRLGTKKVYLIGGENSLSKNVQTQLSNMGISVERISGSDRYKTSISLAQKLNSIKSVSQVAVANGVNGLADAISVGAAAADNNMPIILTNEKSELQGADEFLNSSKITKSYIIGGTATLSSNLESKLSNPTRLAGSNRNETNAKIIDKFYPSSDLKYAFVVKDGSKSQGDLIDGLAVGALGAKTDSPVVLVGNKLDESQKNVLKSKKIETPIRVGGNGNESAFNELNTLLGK
In words: Binding affinity to Clostridium difficile 630 cwp84 at 74 kDa by Western blot analysis.

Assay [3] concerns the target T2, Cell surface protein (Clostridium difficile (strain 630)). As to the kind of experiment: Binding affinity to Clostridium difficile 630 higher molecular weight cwp84 by Western blot analysis. A general note: Immunoblotting shows a protein as a band on a membrane.
Assay [4] shares this target. In words: Binding affinity to Clostridium difficile 630 cwp84 at lower band by Western blot analysis.

As for `CCOC(=O)/C=C/C(=O)N[C@@H](CCCNC(=N)N)C(=O)NCCOCCOCCOCCNC(=O)CCCC[C@@H]1SC[C@@H]2NC(=O)N[C@@H]21`, the inhibition result in assay [1] was “inactive”.

On to `C[C@H](NC(=O)CF)C(=O)NCCOCCOCCOCCNC(=O)CCCC[C@@H]1SC[C@@H]2NC(=O)N[C@@H]21`, for which the inhibition result in assay [1] is “inactive”.

Regarding `CC(C)C[C@H](NC(=O)CCl)C(=O)N[C@@H](CCCNC(=N)N)C(=O)NCCOCCOCCOCCNC(=O)CCCC[C@@H]1SC[C@@H]2NC(=O)N[C@@H]21`, the inhibition result in assay [1] is “Active”. Moreover, the result in assay [2] and in assay [3] was Active.

Regarding `CCOC(=O)/C=C/C(=O)N[C@@H](C)C(=O)NCCOCCOCCOCCNC(=O)CCCC[C@@H]1SC[C@@H]2NC(=O)N[C@@H]21`, the inhibition result in assay [1] is “inactive”.

As for `C[C@H](NC(=O)CCl)C(=O)NCCOCCOCCOCCNC(=O)CCCC[C@@H]1SC[C@@H]2NC(=O)N[C@@H]21`, in assay [1], the inhibition entry was “Active”.

For `N=C(N)NCCC[C@H](NC(=O)CF)C(=O)NCCOCCOCCOCCNC(=O)CCCC[C@@H]1SC[C@@H]2NC(=O)N[C@@H]21`, the inhibition result in assay [1] was “inactive”.

`CCOC(=O)/C=C/[C@H](CO)NC(=O)[C@H](CCCCN)NC(=O)[C@@H](NC(=O)[C@H](CCC(=O)O)NC(=O)[C@H](CC(C)C)NC(C)=O)[C@@H](C)O` (Ac-LETK-X1): the inhibition result in assay [1] was “Active”.

As for `CCOC(=O)/C=C/C(=O)N[C@@H](CC(C)C)C(=O)N[C@@H](CCCNC(=N)N)C(=O)NCCOCCOCCOCCNC(=O)CCCC[C@@H]1SC[C@@H]2NC(=O)N[C@@H]21`, the inhibition entry in assay [1] is “inactive”.

`CCOC(=O)/C=C/[C@H](CO)NC(=O)[C@H](Cc1ccc(O)cc1)NC(=O)[C@H](CCCCNC(=O)CCCC[C@@H]1SC[C@@H]2NC(=O)N[C@@H]21)NC(C)=O`: the inhibition result in assay [1] was “Active”. The outcome in assay [4] was Active. The result in assay [3] was inactive.

In the case of `CCOC(=O)/C=C/[C@H](CO)NC(=O)[C@H](CC(C)C)NC(=O)[C@H](CCCCNC(=O)CCCC[C@@H]1SC[C@@H]2NC(=O)N[C@@H]21)NC(C)=O`, in assay [1], the inhibition entry was “Active”. Moreover, the result in assay [4] was Active. In addition, the result in assay [3] was inactive.

Take `O=C(CCCC[C@@H]1SC[C@@H]2NC(=O)N[C@@H]21)NCCOCCOCCOCCNC(=O)[C@H](CO)NC(=O)CF`: in assay [1], the inhibition entry is “inactive”.

`CC(C)C[C@H](NC(=O)CF)C(=O)N[C@@H](CCCNC(=N)N)C(=O)NCCOCCOCCOCCNC(=O)CCCC[C@@H]1SC[C@@H]2NC(=O)N[C@@H]21`: the inhibition result in assay [1] is “inactive”.

Regarding `O=C(CCCC[C@@H]1SC[C@@H]2NC(=O)N[C@@H]21)NCCOCCOCCOCCNC(=O)[C@H](CO)NC(=O)CCl`, the inhibition result in assay [1] is “Active”.

With `CCOC(=O)/C=C/C(=O)N[C@@H](CO)C(=O)NCCOCCOCCOCCNC(=O)CCCC[C@@H]1SC[C@@H]2NC(=O)N[C@@H]21`, in assay [1], the inhibition entry was “inactive”.

Take `N=C(N)NCCC[C@H](NC(=O)CCl)C(=O)NCCOCCOCCOCCNC(=O)CCCC[C@@H]1SC[C@@H]2NC(=O)N[C@@H]21`: the inhibition entry in assay [1] was “Active”.
